Test [1] has as its target Tyrosine-protein kinase BTK (Homo sapiens, UniProt Q06187). Put plainly: Inhibition of recombinant human N-terminal His-tagged BTK expressed in baculovirus infected sf9 cells using poly(4:1 Glu,Tyr) as substrate by ADP-Glo kinase assay. On the technique in general: In ADP-Glo the light output rises with the ADP produced.
The nature of test [2]: Antiproliferative activity against human Raji cells after 48 hrs by CCK-8 assay. The class given is functional, cell-based. The gist of the method: (§1)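 Dose-response curves run at five concentrations in Ramos and Raji B-cell leukemia lines, with viability read by the CCK-8 method. IC50 is the concentration in micromolar that inhibits cell growth by 50%, taken from these curves.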

For test [3], the target named is T1, Tyrosine-protein kinase JAK3 (Homo sapiens, UniProt P52333).
T1 sequence (P52333 whole entry): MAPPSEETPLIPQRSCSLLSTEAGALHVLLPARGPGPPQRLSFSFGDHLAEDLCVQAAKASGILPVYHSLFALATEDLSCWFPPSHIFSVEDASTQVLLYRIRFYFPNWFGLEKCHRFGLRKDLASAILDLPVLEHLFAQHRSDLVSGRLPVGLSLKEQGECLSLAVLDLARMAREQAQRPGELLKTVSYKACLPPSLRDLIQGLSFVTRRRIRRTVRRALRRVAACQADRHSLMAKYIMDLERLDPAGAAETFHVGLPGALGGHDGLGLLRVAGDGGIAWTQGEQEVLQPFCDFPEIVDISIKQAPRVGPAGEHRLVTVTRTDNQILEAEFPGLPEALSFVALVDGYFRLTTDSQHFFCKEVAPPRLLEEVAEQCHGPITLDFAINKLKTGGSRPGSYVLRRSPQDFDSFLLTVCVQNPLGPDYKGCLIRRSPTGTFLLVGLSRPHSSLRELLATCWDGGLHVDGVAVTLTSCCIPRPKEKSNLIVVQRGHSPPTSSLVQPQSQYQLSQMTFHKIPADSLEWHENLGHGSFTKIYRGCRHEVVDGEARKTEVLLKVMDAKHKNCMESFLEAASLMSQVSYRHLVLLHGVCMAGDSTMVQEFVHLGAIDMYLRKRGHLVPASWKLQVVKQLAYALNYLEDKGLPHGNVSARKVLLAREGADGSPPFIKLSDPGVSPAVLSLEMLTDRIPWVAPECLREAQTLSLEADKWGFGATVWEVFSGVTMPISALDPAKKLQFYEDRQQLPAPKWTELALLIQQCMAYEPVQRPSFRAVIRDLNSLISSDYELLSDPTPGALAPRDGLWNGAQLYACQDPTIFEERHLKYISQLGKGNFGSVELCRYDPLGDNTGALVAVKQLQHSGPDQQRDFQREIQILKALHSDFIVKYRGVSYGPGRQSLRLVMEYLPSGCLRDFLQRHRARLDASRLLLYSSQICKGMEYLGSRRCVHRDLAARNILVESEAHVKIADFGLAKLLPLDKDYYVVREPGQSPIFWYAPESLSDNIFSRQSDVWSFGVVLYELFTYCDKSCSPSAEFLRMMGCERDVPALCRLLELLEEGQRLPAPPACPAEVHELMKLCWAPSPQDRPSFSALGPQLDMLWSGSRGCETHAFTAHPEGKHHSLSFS
Put plainly: Inhibition of JAK3 (unknown origin).

Test [4] is described as follows: Antiproliferative activity against human Ramos cells after 48 hrs by CCK-8 assay. The class given is functional, cell-based. The gist of the method: as §1
Background: Tetrazolium assays rely on reduction of a dye to a coloured formazan, in cell work by metabolically active cells.

The nature of test [5]: Cell cycle arrest in human Ramos cells assessed as accumulation at S phase at 10 uM by propidium iodide staining based flow cytometry (reference value: 42.23%). The class given is functional. The gist of the method:
(§2)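 Ramos cells treated, then cell-cycle phase distribution (G0/G1, S, G2/M) measured by flow cytometry. Three separate experiments, expressed as mean±standard deviation.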
In general terms: Flow cytometry measures light scatter and fluorescence of single cells or particles in a stream.

Test [6] relates to Ramos. Put plainly: Induction of apoptosis in human Ramos cells assessed as late apoptotic cells at 10 uM after 48 hrs by annexin V/FITC propidium iodide staining based flow cytometry relative to control. It is filed as functional. The gist of the method:
(§3)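 Ramos cells exposed for 48 h to the indicated compound concentrations. Cells then stained with annexin V/FITC and analysed by flow cytometry for apoptosis.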

The test system of test [7] is Ramos. Kind of test: Induction of apoptosis in human Ramos cells assessed as necrotic cells at 10 uM after 48 hrs by annexin V/FITC propidium iodide staining based flow cytometry relative to control. The class given is functional. Put shortly: as §3
Test [8] relates to Ramos. Put plainly: Induction of apoptosis in human Ramos cells assessed as early apoptotic cells at 10 uM after 48 hrs by annexin V/FITC propidium iodide staining based flow cytometry relative to control. The class given is functional. Put shortly:
as §3

The test system of test [9] is Ramos. Put plainly: Induction of apoptosis in human Ramos cells assessed as viable cells at 10 uM after 48 hrs by annexin V-FITC/propidium iodide staining based flow cytometry relative to control. The class given is functional. The settings on record: for viability at 10 µM: Homo sapiens, Ramos, 48 h, read-out: Activity. Put shortly: as §3
A short description of test [10]: Cell cycle arrest in human Ramos cells assessed as accumulation at G0/G1 phase at 10 uM by propidium iodide staining based flow cytometry (reference value: 56.19%). The class given is functional. The gist of the method: as §2
Test [11] in a line: Cell cycle arrest in human Ramos cells assessed as accumulation at G2/M phase at 10 uM by propidium iodide staining based flow cytometry (reference value: 1.58%). It is filed as functional. The gist of the method:
as §2

The IC50 is the concentration at which inhibition is half-maximal.

Molecules are shown by their SMILES.

Chain of Tyrosine-protein kinase BTK (Q06187 whole entry): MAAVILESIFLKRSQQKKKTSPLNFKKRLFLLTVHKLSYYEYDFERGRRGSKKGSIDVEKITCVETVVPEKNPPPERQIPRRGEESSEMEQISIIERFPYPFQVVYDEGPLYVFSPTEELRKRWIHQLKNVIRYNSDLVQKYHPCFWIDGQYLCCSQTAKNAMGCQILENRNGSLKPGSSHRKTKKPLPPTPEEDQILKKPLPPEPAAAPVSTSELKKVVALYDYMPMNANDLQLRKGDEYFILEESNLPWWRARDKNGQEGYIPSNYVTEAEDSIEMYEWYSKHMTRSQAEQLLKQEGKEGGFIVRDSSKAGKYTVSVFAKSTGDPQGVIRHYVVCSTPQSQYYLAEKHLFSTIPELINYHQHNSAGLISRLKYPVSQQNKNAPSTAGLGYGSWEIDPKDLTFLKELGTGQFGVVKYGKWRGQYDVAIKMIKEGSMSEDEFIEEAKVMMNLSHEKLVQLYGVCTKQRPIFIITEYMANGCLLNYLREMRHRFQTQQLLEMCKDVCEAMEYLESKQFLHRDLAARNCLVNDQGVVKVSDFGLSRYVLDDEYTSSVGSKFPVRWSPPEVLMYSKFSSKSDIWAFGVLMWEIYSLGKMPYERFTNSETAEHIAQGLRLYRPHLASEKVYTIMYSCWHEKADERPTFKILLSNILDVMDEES

In the case of `C=CC(=O)Nc1cccc(-n2cnc3cnc(Nc4ccc(N5CCN(S(C)(=O)=O)CC5)cc4)nc32)c1`, the IC50 is 0.0171 µM in [1], more than 40 µM in test [2], 0.0701 µM in test [3] and more than 40 µM in test [4].
Regarding `C=CC(=O)Nc1cccc(-n2c(=O)[nH]c3cnc(Nc4ccc(N5CCOCC5)cc4OC)nc32)c1`, the IC50 in test [1] is more than 0.1 µM; in [2], more than 40 µM; in test [3], more than 0.1 µM; in test [4], 39.1 µM.
Consider `C=CC(=O)Nc1cccc(-n2cnc3cnc(Nc4ccc(N5CCN(S(C)(=O)=O)C(C)C5)cc4)nc32)c1` (stereo unspecified), for which the concentration for half-maximal inhibition (IC50) in [1] is 0.0132 µM; in test [2], 31.7 µM; in test [3], 0.0831 µM; in [4], more than 40 µM.
The corresponding values for `C=CC(=O)Nc1cccc(-n2cnc3cnc(Nc4ccc(N5CCOCC5)cc4)nc32)c1` are 0.0151 µM, 11.8 µM, more than 0.1 µM and 11.3 µM.
On the same counts, the results for `C=CC(=O)Nc1cccc(-n2cnc3cnc(Nc4ccc(N5CCN(C)CC5)cc4OC)nc32)c1` are more than 0.1 µM, 13.7 µM, more than 0.1 µM and 13.2 µM.
For the compound `C=CC(=O)Nc1cccc(Nc2nc(Nc3ccc(OCCOC)cc3)ncc2F)c1` [SPEBRUTINIB], the Activity was 47.9% in [5]; 20.4% with Ramos [6]; 4.3% in the test with Ramos [7]; 21.1% in the test on Ramos [8]; 31% in test [10]; 20.9% in [11]. Besides, the IC50 came out at 25.3 µM in test [2] and 15.1 µM in test [4]. Moreover, the viability at 10 µM in the test on Ramos [9] amounted to 54.2%.
Consider `C=CC(=O)Nc1cccc(-n2cnc3cnc(Nc4ccc(N5CCN(C)CC5)cc4)nc32)c1`, for which the concentration for half-maximal inhibition (IC50) stood at 0.0102 µM in test [1], 7.55 µM in [2], 0.0671 µM in test [3] and 8.22 µM in [4].
Turning to `C=CC(=O)N1CCC[C@@H](n2nc(-c3ccc(Oc4ccccc4)cc3)c3c(N)ncnc32)C1` [IBRUTINIB], the Activity in test [5] amounted to 53.5%; with Ramos [7] it was 0.1%; with Ramos [8] it was 37%; in the test with Ramos [9] it was 62%; in test [10] it was 46.4%; in test [11], 0.15%. Moreover, the half-maximal inhibitory concentration (IC50) in test [2] stood at 15.2 µM; in [4], 8.11 µM.
`C=CC(=O)Nc1cccc(-n2cnc3cnc(Nc4ccc(OCCCN5CCOCC5)cc4)nc32)c1`: the Activity in [5] came to 52.4%; in the test on Ramos [6] it was 10.9%; in the test with Ramos [7], 2.2%; with Ramos [8] it was 41.9%; in test [10], 41%; in [11], 6.61%. Further, the IC50 was determined as 0.0004 µM in [1], 12.6 µM in test [2], 0.0726 µM in [3] and 7.75 µM in test [4]. For the same compound, the viability at 10 µM in the test with Ramos [9] was 44.9%.
For the compound `C=CC(=O)Nc1cccc(-n2cnc3cnc(Nc4ccc(N5CCN(C(C)=O)C(C)C5)cc4)nc32)c1` (stereo unspecified), the IC50 in [1] is 0.0005 µM; in test [2], 24.2 µM; in test [3], 0.0612 µM; in test [4] it was more than 40 µM.
On the same counts, the results for `C=CC(=O)Nc1cccc(-n2cnc3cnc(Nc4ccc(N5CCN(S(C)(=O)=O)CC5)cc4OC)nc32)c1` are more than 0.1 µM, 21.9 µM, more than 0.1 µM and 38.6 µM.
The corresponding values for `C=CC(=O)Nc1cccc(-n2cnc3cnc(Nc4ccc(N5CCN(CC)CC5)cc4OC)nc32)c1` are more than 0.1 µM, more than 40 µM, more than 0.1 µM and more than 40 µM.
The corresponding values for `C=CC(=O)Nc1cccc(-n2cnc3cnc(Nc4ccc(N5CCN(CC)CC5)cc4)nc32)c1` are 0.0005 µM, 19.5 µM, 0.0675 µM and 12.1 µM.
`C=CC(=O)Nc1cccc(-n2c(=O)[nH]c3cnc(Nc4ccc(N5CCN(CC)CC5)cc4)nc32)c1`: the IC50 in test [1] was more than 0.1 µM; in [2], 11.9 µM; in test [3] it was more than 0.1 µM; in [4] it was 35.2 µM.
`C=CC(=O)Nc1cccc(-n2cnc3cnc(Nc4ccc(OC)cc4)nc32)c1`: the IC50 is 0.0971 µM in test [1], 31.2 µM in test [2], 0.0672 µM in test [3] and more than 40 µM in test [4].

These data come from ChEMBL document CHEMBL3862041, “Discovery of Novel Bruton's Tyrosine Kinase (BTK) Inhibitors Bearing a N,9-Diphenyl-9H-purin-2-amine Scaffold” (ACS Med Chem Lett, 2016).
